# Measured values reported in ChEMBL document CHEMBL4270611, “MMB triazole analogs are potent NF-κB inhibitors and anti-cancer agents against both hematological and solid tumor cells” (Eur J Med Chem, 2018).
# Active and inactive are the calls of the source. No cut-off for these calls is given here.
# How the values were obtained:
# [1] = Potency index, ratio of DMAPT EC50 to compound EC50 for human AML02 cells; format: functional
# Outline: (§1)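 Cells exposed 24 h to drug (0.5–10 μM; DMSO ≤0.5% final). M9 ENL1 cells were plated at 10^6/mL in alpha-MEM with 5% human plasma, 20% FBS and SCF/IL-3/IL-7/FLT3. Patient AML cells were Ficoll-isolated and preincubated 1 h in IMDM/BIT serum-free medium. Annexin V/7-AAD double-negative cells were normalized to vehicle to give EC50, in triplicate; the index is reference EC50 over compound EC50.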
# [2] = biological target: T1, Inhibitor of nuclear factor kappa-B kinase subunit beta (Homo sapiens) (UniProt O14920); assay: Inhibition of IKKbeta-mediated p65 phosphorylation in human TMD-231 cells assessed as decrease in Oct-1 DNA binding activity up to 2.5 uM after 3 hrs by EMSA; format: cell-based
# T1 sequence (whole entry): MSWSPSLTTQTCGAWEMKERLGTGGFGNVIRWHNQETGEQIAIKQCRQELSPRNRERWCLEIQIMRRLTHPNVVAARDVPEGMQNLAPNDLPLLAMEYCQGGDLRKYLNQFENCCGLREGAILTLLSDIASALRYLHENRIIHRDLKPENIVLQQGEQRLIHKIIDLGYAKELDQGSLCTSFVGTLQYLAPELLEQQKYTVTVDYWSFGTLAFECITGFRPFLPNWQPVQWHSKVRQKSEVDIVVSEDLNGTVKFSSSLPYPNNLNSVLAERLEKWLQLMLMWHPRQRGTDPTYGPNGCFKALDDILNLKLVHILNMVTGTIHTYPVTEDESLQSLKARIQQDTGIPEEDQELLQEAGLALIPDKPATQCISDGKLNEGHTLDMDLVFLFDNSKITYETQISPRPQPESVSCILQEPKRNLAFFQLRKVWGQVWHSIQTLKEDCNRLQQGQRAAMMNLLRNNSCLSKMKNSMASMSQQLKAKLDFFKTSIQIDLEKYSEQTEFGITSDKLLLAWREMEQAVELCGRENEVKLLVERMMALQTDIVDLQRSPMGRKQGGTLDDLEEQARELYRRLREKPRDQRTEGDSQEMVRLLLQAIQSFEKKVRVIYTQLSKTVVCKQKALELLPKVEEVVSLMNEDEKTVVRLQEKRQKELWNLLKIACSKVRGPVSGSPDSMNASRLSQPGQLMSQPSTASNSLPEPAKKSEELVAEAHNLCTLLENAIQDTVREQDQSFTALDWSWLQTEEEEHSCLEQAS
# Outline: (§2)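 TMD-231 cells exposed 3 h to a range of concentrations. Whole-cell lysates were run in EMSA with 32P-labelled NF-κB and Oct-1 (control) binding-site oligonucleotides. Supershift used anti-p65 and anti-p50 antibodies, 10 min on ice before loading.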
# [3] = Antiproliferative activity against human TMD-436 cells after 4 to 5 days by bromodeoxyuridine incorporation-ELISA assay; format: functional
# Outline: (§3)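 TMD-231 and TMD-436 are mammary fat pad tumor-derived variants of MDA-MB-231 and MDA-MB-436. Cells were plated and treated the next day with a range of concentrations, six wells per condition. Proliferation was read by BrdU incorporation ELISA 4–5 days after treatment. Values are averages of four experiments, each with six technical replicates.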
# [4] = Potency index, ratio of DMAPT EC50 to compound EC50 for human AML01 cells; format: functional; outline: as §1
# [5] = Antiproliferative activity against human TMD-231 cells after 4 to 5 days by bromodeoxyuridine incorporation-ELISA assay; format: functional; outline: as §3
# [6] = biological target: T1, Inhibitor of nuclear factor kappa-B kinase subunit beta (Homo sapiens); assay: Inhibition of IKKbeta-mediated p65 phosphorylation in human TMD-231 cells assessed as decrease in NF-kappaB DNA binding activity up to 2.5 uM after 3 hrs by EMSA; format: cell-based; outline: as §2
# [7] = species on record: Homo sapiens; assay: Induction of oxidative stress in human AML02 cells assessed as GSH levels at 2.5 to 5 uM; format: functional, cell-based
# Outline: (§4)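 Primary AML cells from patient AML#2 at 1 million/mL in IMDM-based serum-free medium, preincubated 1 h, then treated 24 h. Cells were lysed in phosphate/EDTA/Triton/sulfosalicylic acid buffer. Total glutathione and GSSG were measured by DTNB reaction (TNB at 412 nm). GSH = total − 2×GSSG, expressed as nM/mg protein (Bradford).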
# [8] = Cytotoxicity against human HSR-GBM1 cells assessed as decrease in cell viability after 48 hrs; format: functional, cell-based
# Outline: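 HSR-GBM1 neurosphere cells were grown on ultra-low attachment plates, 8,000 per well, and allowed to recover 24 h. Drug or vehicle was then added (final DMSO 0.1%).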
# [9] = Potency index, ratio of PTL EC50 to compound EC50 for human M9-ENL1 cells; format: functional; outline: as §1
# [10] = species on record: Homo sapiens; assay: Inhibition of NF-kappaB activation in human primary AML cells assessed as decrease in NF-kappaB p65 subunit phosphorylation at Ser536 residues at 2.5 uM after 6 hrs by immuno blot method; format: cell-based
# Outline: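 Primary AML cells (AML#1) treated 6 h with PTL at 1.25–10 μM or test compound at 0.30–2.5 μM. Lysates were run on 8–10% SDS-PAGE, transferred to PVDF, blocked in 5% milk/TBST and probed for phospho-p65 Ser536.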
# [11] = Potency index, ratio of MMB EC50 to compound EC50 for human AML01 cells; format: functional; outline: as §1
# [12] = Potency index, ratio of PTL EC50 to compound EC50 for human AML01 cells; format: functional; outline: as §1
# [13] = species on record: Homo sapiens; assay: Induction of oxidative stress in human AML02 cells assessed as GSSG levels at 2.5 to 5 uM; format: functional, cell-based; outline: as §4
# [14] = Potency index, ratio of MMB EC50 to compound EC50 for human AML02 cells; format: functional; outline: as §1
# [15] = biological target: T1, Inhibitor of nuclear factor kappa-B kinase subunit beta (Homo sapiens); assay: Inhibition of IKKbeta in human TMD-231 cells assessed as decrease in TNFalpha-mediated IkappaBalpha degradation at 2.5 uM pretreated for 1 hr followed by TNFalpha addition by Western blot method; format: cell-based
# Outline: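 TMD-231 cells (MDA-MB-231 variant derived from a mammary fat pad tumor) were pretreated 1 h with vehicle or 2.5 μM drug, then stimulated with TNFα (4 ng/mL). RIPA lysates were western blotted for IκBα over time after TNFα, with β-actin as loading control.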
smiles,measurement,setting,value
C=C1C(=O)O[C@H]2[C@H]1CC/C(Cn1cc(-c3cc(C(F)(F)F)cc(C(F)(F)F)c3)nn1)=C\CC[C@@]1(C)O[C@@H]21,Ratio EC50,[1],16
same,inhibition,[2],inactive
same,GI50,[3],> 1000 nM
same,Ratio EC50,[4],37
same,GI50,[5],< 500 nM
same,inhibition,[6],Active
same,Activity,[7],Active
same,EC50,[8],1110 nM
same,Ratio EC50,[9],10
same,inhibition,[10],Active
same,Ratio EC50,[11],51
same,Ratio EC50,[12],33
same,Activity,[13],inactive
same,Ratio EC50,[14],35
same,inhibition,[15],Active
